Source: PubChem BioAssay
This is a sample that favours compounds with a hit; in the whole collection about 12% have one here.
Lmaj promast: Leishmania major promastigote growth inhibition, primary screen; Leishmania major promastigotes, resazurin fluorescence viability; inhibition, % at 10 µM; 200,000 tested, 9% active;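 note: promastigotes grown with compound for 44 hours at 28 °C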
PKD1 inh: inhibitors of human PKD1 kinase, biochemical, fluorescence polarization | Serine/threonine-protein kinase D1 (Homo sapiens), Q15139 | PKD1 kinase fluorescence polarization assay | inhibition, % (no concentration beside the values) | 200,000 tested, 0.056% active
Rad51 HR inh: human RAD51 strand exchange inhibitors, primary screen, biochemical, fluorescence; hRad51 DNA strand exchange, fluorescence dequenching; inhibition, % at 10 µM; 200,000 tested, 0.085% active;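 active = inhibition above 40% at the single screening dose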;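 note: 0% = DMSO control wells and 100% = blanks with heterologous ssDNA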
Target sequence (Q06609 whole entry, looked up): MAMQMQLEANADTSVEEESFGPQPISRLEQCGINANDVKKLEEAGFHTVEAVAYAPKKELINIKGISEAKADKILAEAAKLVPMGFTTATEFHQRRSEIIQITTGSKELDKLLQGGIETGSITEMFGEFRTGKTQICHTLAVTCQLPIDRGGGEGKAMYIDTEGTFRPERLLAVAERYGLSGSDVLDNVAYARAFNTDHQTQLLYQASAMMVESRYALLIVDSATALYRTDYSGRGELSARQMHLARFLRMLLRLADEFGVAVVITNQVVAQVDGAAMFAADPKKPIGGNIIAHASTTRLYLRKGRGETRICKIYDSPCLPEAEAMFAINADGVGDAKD
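Material: hRad51 filaments on single-stranded DNA; Reagent: Donor/quencher-labelled 47-bp dsDNA substrate; Compound: 10 µM final, single point; Schedule: 37 °C 15-min filament assembly, 30-min compound preincubation, 15-min exchange; Technique: FRET fluorescence, excitation 485 nm, emission 520 nm; Benchmarks: control wells and blank wells on each plate.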
CHOP inh: inhibitors of CHOP promoter induction, primary screen, cell-based, unfolded protein response, luciferase reporter. AID 2732, 2010. 220,000 tested, 3.8% active. CHO-K1 CHOP-promoter luciferase, tunicamycin-induced, 15-18 h. inhibition, % at 10 µM;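 active = compounds that reduced the stress-induced luciferase reporter signal by more than about 70% of percent inhibition, limit read from the data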;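 note: 0% = tunicamycin plus vehicle and 100% = wells without tunicamycin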
Arbovirus anti: antivirals against arbovirus infection, primary screen, cell-based, full library, 10K replicate subset; arbovirus infection cell-based antiviral screen; inhibition, % at 10 µM; 200,000 tested, 0.37% active; in the data active = inhibition above about 30%
Wee1 degr inh: Wee1 degradation inhibitors, primary screen, cell-based, HeLa, Wee1K328M-luciferase, luminescence | Wee1-like protein kinase (Homo sapiens), P30291 | HeLa Luc-Wee1K328M stability; 100% = proteasome inhibitor MG132 effect | reporter increase, % at 5 µM | 220,000 tested, 1.2% active;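 active = activation above the mean of all tested compounds plus 3 SD, set per screening run, cut at about 8.8% in these data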;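 note: cells exposed to compound for 20 h before luminescence read; 0% = DMSO alone and 100% = MG132 at 30 µM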
Lmaj promast 1uM: Leishmania major promastigote growth inhibition, confirmation, 1 µM repeat of primary hits; shares compounds with Lmaj promast; AID 1258, 2008; inhibition, % at 1 µM; L. major promastigote growth, resazurin fluorescence, 48 h; 1,100 tested, 13% active;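 active = inhibition above about 50% in both repeat tests, limit read from the data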
* marks the source's active call; other numbers are inactive results; . = not tested or not shown. Cut-off read from the data, not from the text of the source, unless noted: active = inhibition above about 50%; inactive = the rest.

SMILES	Lmaj promast	PKD1 inh	Rad51 HR inh	CHOP inh	Arbovirus anti	Wee1 degr inh	Lmaj promast 1uM
Cc1ccc(-c2cc3cccc[n+]3cc2-c2ccc(C)cc2)cc1	100.3*	-1.1	1.6	42.6	-10.9	-5.1	91.0*
CC(=O)Nc1ccc(C2=NN(c3ccccc3)C(c3cccs3)C2)cc1 (stereo unspecified)	66.0*	-6.2	-6.0	42.6	-7.7	-1.8	-5.1
Cc1nc2ccc(Cl)cc2c(-c2ccccc2)c1CC(=O)O	53.6*	-7.8	-1.9	12.8	0.8	1.9	-20.9
Cc1noc(NS(=O)(=O)c2ccc(N/C=C/C(=O)c3ccc(F)cc3)cc2)c1C	-8.2	-7.1	14.0	14.4	1.4	0.3	.
Cc1ccc(OCC(O)CN2CCN(CC(O)COc3ccc(C)cc3)CC2)cc1 (stereo unspecified)	57.0*	4.4	-35.3	25.5	4.6	-0.7	-6.5
COc1ccc(S(=O)(=O)Nc2ccc(O)c3ccccc23)cc1	100.1*	-10.1	-3.3	-6.8	-35.1	1.0	96.7*
Fc1ccc2c(c1)C(c1ccc(N3CCOCC3)cc1)=NNC(c1cccs1)=N2	40.8	3.0	-3.6	5.8	-10.5	-1.4	.
CCOC(=O)c1c(CSC(=N)N)n(-c2ccc(C)cc2)c2cc(Br)c(OC(C)=O)cc12	53.4*	-10.0	-0.2	-13.5	-43.4	9.4*	-7.5
O=C(c1ccc(Cn2c(=O)[nH]c3ccccc3c2=O)cc1)N1CCN(c2ccccc2)CC1	94.0*	-0.2	.	52.3	5.7	-1.0	14.1
Cc1nnc(-c2cnn(C)c2N)n1CCCN1CCOCC1	-8.6	0.5	-0.7	-7.0	4.3	0.7	.
CN(C)S(=O)(=O)c1cccc(-c2cn3cc(Cl)ccc3n2)c1	99.2*	-9.9	-0.3	21.7	-10.2	2.5	-8.7
CCOc1ccc(-c2noc(-c3cccnc3)n2)cc1OC	70.8*	2.0	.	-16.3	3.3	5.4	46.2
CN(C)CC/C=C1\c2cc(F)ccc2CSc2ccccc21	71.6*	-2.4	0.2	38.3	-15.1	-0.4	-4.5
CCOC(=O)c1nc2sc3c(c2c(=O)[nH]1)CCC(C)C3 (stereo unspecified)	.	.	.	54.3	.	-2.2	.
COc1ccc(Cl)cc1NC(=O)CN1CCc2ccccc21	5.5	-2.5	.	19.1	2.5	5.9	.
CCc1c(-c2ccccc2)nc2sc3c(c2c1N)CCCC3	.	.	.	35.3	.	0.1	.
Cc1cc(C)c(-n2c(SCCS(=O)(=O)c3ccc(F)cc3)n[nH]c2=O)c(C)c1	.	.	8.9	-4.6	.	-0.1	.
CC(C)(C)NC(=O)c1cc([N+](=O)[O-])ccc1N1CCCCC1	-2.2	-6.9	-17.1	-2.0	11.3	1.7	.
Cc1cc(C)n(-c2nc(SCC(=O)O)c3c4c(sc3n2)COC(C)(C)C4)n1	.	.	.	-19.6	.	-3.0	.
O=C(c1cc2ccccc2o1)N1CCN(S(=O)(=O)/C=C/c2ccccc2)CC1	9.4	2.5	24.4	30.9	4.4	-2.4	.
Nc1ccccc1Nc1ccccc1	99.3*	-2.6	-20.8	16.6	-13.4	3.8	-16.2
Cc1cc(C(=O)N2CCN(c3ncccn3)CC2)nn1C	.	.	18.2	11.7	.	0.4	.
CCOC(=O)C(=NCCOC)NNc1cc(Cl)ccc1Cl	-5.0	-13.2	.	15.3	-13.5	4.5	.
Cc1[nH]c2c(Br)cccc2c1[C@H]1[C@@H](CC#N)C1(C)C	98.5*	-10.4	-6.2	71.8*	9.6	5.2	3.9
CNCCCC1c2ccccc2C=Cc2ccccc21	56.5*	4.4	-2.8	27.3	-43.0	-3.1	-9.2
SMILES	Lmaj promast	PKD1 inh	Rad51 HR inh	CHOP inh	Arbovirus anti	Wee1 degr inh	Lmaj promast 1uM
Cc1ccc(C2C(C(=O)c3cccs3)=C(O)C(=O)N2c2nnc(C)s2)cc1 (stereo unspecified)	-5.4	5.0	.	-19.8	1.8	-1.1	.
Cc1ccc(C2=CSC3=NNC4(CCCCC4)NN23)cc1	55.1*	-4.5	-1.5	-30.1	-28.5	0.4	-12.0
CNCCC(Oc1ccc(C(F)(F)F)cc1)c1ccccc1 (stereo unspecified)	89.9*	-6.5	-0.7	-5.6	-43.1	3.0	-19.5
CC(C)(C)NC(=O)C(=O)NNC(=O)c1cccc(F)c1	-1.8	1.4	.	-21.1	2.3	2.1	.
CC(C)NC(=O)C1CCN(C(=O)c2cc3sccc3n2Cc2ccc(F)cc2)CC1	13.3	-7.9	-5.5	50.6	9.3	-2.9	.
O=c1c2ccccc2nc2c3ccccc3c(NCCN3CCOCC3)nn12	100.2*	-10.2	-2.9	11.3	-31.9	1.4	6.4
CCN1CCCC1CN=Cc1c(O)n(-c2ccccc2)c(=O)c2ccccc12 (stereo unspecified)	55.4*	-6.5	-35.1	-1.0	2.1	1.0	3.4
Cc1csc(NC(=O)CCCSc2nc3ccccc3s2)n1	1.1	-3.8	-2.9	31.1	14.8	-0.8	.
Cc1ccc(C2=NNC(=O)C(c3ccc(Cl)cc3)C2)cc1 (stereo unspecified)	69.5*	6.4	-5.2	95.8*	6.4	0.7	-20.2
Cc1ccc(S(=O)(=O)Cn2nnnc2CN(Cc2ccco2)CC2CCCO2)cc1 (stereo unspecified)	53.0*	-8.3	-2.6	9.7	4.9	-2.2	-5.6
CCOc1ccc(CN2CCN(S(=O)(=O)c3ccc(NC(C)=O)cc3)CC2)cc1	-3.1	-0.8	-2.5	31.4	5.3	0.3	.
CCOC(=O)Cc1cc(-c2ccc(F)cc2)nc2ccc3ccccc3c12	67.6*	-3.0	.	20.0	1.7	3.6	7.1
CCn1cc(CNCc2cn(C)nc2-c2ccc(C3CCCCC3)cc2)cn1	94.9*	-1.7	.	3.4	-31.2	1.3	19.6
CN1CCN(c2ccccc2NC(=O)c2sc3ccccc3c2Cl)CC1	13.8	5.4	6.7	23.7	-16.2	-2.2	.
O=C(N/N=C/c1ccc2c(c1)OCO2)C1COc2ccccc2O1 (stereo unspecified)	26.9	5.0	-0.2	-17.8	-7.4	1.3	.
CCCCN(C)S(=O)(=O)c1ccc(C(=O)Nc2nnc(CSC)o2)cc1	47.7	0.6	2.7	.	-21.9	4.7	.
CCCN(CCC)S(=O)(=O)c1ccc(NC(=O)Cc2cccs2)cc1	36.9	8.0	.	60.5	0.3	0.0	.
Cc1cccc(-c2n[nH]c([N+](=O)[O-])n2)c1	-3.9	-9.1	-9.4	2.9	2.1	0.1	.
O=C(c1cc(=O)[nH]c2ccccc12)N1CCN(c2ccccc2)CC1	.	.	20.8	2.0	.	-3.0	.
